The values that follow come from ChEMBL document CHEMBL3808369, “Identification of Cyproheptadine as an Inhibitor of SET Domain Containing Lysine Methyltransferase 7/9 (Set7/9) That Regulates Estrogen-Dependent Transcription” (J Med Chem, 2016).

The source made the active and inactive calls. The rule behind the calls is not given here.

Test [1] has as its target T1, Histone-lysine N-methyltransferase EHMT2 (Homo sapiens) (UniProt Q96KQ7).
T1 sequence (whole entry): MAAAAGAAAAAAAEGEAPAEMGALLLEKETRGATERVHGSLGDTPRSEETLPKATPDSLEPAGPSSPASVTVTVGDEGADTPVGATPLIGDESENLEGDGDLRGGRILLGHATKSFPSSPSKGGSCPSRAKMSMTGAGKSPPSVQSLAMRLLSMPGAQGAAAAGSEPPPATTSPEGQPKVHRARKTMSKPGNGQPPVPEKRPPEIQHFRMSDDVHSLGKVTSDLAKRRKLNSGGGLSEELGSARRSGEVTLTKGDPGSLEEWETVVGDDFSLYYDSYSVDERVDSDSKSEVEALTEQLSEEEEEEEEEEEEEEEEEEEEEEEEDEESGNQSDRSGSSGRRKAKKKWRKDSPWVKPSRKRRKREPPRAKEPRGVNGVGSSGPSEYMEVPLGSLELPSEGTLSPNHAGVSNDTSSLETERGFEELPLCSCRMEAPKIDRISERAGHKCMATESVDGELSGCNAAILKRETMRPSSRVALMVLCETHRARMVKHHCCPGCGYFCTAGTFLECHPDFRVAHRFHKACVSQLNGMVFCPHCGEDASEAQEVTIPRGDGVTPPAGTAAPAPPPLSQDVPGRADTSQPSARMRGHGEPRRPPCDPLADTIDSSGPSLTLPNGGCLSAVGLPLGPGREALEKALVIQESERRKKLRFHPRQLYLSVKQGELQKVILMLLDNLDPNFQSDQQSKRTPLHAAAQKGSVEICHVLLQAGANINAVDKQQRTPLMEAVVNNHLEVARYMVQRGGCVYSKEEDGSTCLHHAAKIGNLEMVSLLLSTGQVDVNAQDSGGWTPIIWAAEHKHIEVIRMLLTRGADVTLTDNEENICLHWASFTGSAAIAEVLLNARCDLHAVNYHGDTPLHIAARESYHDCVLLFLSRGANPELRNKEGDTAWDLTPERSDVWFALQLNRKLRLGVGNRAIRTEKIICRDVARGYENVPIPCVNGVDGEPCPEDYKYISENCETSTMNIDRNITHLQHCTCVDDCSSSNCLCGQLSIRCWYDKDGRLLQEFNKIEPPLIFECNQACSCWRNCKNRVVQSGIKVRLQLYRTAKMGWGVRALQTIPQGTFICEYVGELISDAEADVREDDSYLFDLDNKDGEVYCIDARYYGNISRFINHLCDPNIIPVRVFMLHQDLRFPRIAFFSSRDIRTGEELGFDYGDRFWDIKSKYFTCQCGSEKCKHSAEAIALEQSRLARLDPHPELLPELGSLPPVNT
In words: Inhibition of G9a (unknown origin) by fluorogenic assay.

Test [2] has as its target T2, Histone-lysine N-methyltransferase SETD7 (Homo sapiens) (UniProt Q8WTS6).
T2 sequence (whole entry): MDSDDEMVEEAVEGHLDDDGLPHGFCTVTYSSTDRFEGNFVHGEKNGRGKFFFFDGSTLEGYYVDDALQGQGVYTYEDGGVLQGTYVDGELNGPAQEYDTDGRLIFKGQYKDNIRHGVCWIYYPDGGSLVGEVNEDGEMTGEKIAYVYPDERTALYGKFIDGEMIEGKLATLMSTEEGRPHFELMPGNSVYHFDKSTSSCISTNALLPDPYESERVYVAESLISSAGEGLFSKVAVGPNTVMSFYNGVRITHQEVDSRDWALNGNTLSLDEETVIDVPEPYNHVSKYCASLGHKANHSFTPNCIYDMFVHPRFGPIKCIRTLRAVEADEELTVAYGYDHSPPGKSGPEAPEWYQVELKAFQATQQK
The experiment in a line: Non competitive inhibition of recombinant Set7/9 (unknown origin) expressed in Escherichia coli BL21 (DE3) using Ac-KRSK-MCA peptide as substrate and varying SAM preincubated for 1 hr followed by substrate addition measured after 15 mins by Lineweaver-Burk plot analysis. An outline of the steps: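 His6-tagged Set7/9 purified by Ni2+ affinity from E. coli BL21(DE3) after induction with 0.1 mM IPTG at 18 °C for 24 h. Kinetics were run in a fluorogenic HMT assay using Ac-KRSK-MCA peptide, with either SAM or peptide concentration varied. Initial velocities were analysed by Lineweaver–Burk plot, four independent assays.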

For another test, the system named is MCF7. In words: Effect on ERalpha mRNA expression in human MCF7 cells at 4.3 to 43 uM after 48 hrs by RT-PCR analysis. In kind it is functional, cell-based. The method in brief: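 MCF7 cells were treated with or without compound for 48 h. Total RNA was isolated with TRIzol. ERα and GAPDH mRNA levels were measured by semiquantitative RT-PCR.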
The target in test [3] is T3, N-lysine methyltransferase KMT5A (Homo sapiens) (UniProt Q9NQR1).
T3 sequence (whole entry): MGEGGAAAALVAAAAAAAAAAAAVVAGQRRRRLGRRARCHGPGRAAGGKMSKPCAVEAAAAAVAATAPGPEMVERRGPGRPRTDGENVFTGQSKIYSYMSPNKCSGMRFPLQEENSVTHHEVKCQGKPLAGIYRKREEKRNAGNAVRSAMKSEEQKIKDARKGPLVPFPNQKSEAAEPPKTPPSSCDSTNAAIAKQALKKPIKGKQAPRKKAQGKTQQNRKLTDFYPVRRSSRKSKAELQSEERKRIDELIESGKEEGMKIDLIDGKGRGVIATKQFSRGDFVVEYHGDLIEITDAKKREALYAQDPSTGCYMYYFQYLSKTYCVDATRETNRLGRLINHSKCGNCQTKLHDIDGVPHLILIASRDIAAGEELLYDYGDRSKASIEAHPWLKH
The experiment in a line: Inhibition of Set8 (unknown origin) by AlphaELISA.

Test [4] has as its target T2, Histone-lysine N-methyltransferase SETD7 (Homo sapiens). The experiment in a line: Inhibition of Set7/9 in human MCF7 cells assessed as suppression of beta-estradiol-induced ERE promoter activation at 14 to 43 uM preincubated for 18 hrs followed by beta-estradiol addition measured after 24 hrs by luciferase reporter gene assay. The test is classed as cell-based. An outline of the steps: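 MCF7 cells held in estrogen-free medium (phenol red-free RPMI, 10% charcoal-stripped FBS) for 3 days. Cells were then transfected with a 3×ERE firefly luciferase reporter plus a TK-Renilla control. Drug added 6 h later; after 18 h, ±10 nM β-estradiol for 24 h. Firefly signal normalised to Renilla, expressed as fold over unstimulated cells. Four independent assays.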

Test [5] deals with T1, Histone-lysine N-methyltransferase EHMT2 (Homo sapiens). The experiment in a line: Inhibition of G9a (unknown origin) by ELISA.
In test [6] the target is T2, Histone-lysine N-methyltransferase SETD7 (Homo sapiens). The experiment in a line: Inhibition of recombinant his-tagged Set7/9 (unknown origin) expressed in Escherichia coli BL21 (DE3) using GST-fused histone H3 (1 to 57 residues) as substrate preincubated for 1 hr followed by substrate addition measured after 1 hr by Western blot analysis. An outline of the steps: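 His-Set7/9 (0.2 μg/μL) preincubated with or without inhibitor in HMT buffer for 1 h. Then 1 mM SAM and 0.01 μg/μL GST-histone H3 (1−57) were added and incubated 1 h at 37 °C. Reactions were stopped in SDS loading buffer and immunoblotted with an anti-H3K4me1 antibody.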

Test [7] shares this target. The experiment in a line: Inhibition of Set7/9 in human MCF7 cells assessed as reduction of ERalpha expression at 43 uM by immunoblotting analysis. In kind it is cell-based. To be noted: TDE = time-dependent effect. An outline of the steps: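 MCF7 cells (1 × 10^5 per well) treated either with a concentration series for 48 h or with 43 μM over a time course. RIPA-sonicated lysates were immunoblotted for ERα with enhanced chemiluminescence readout.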

As to `CN1CCC(=C2c3ccccc3C=Cc3ccccc32)CC1` [CYPROHEPTADINE], the inhibition entry in test [1], in test [2], in test [3], in test [4], in test [5] and in test [6] was “Active” each time. The outcome in the test with MCF7 was inactive. Also, the inhibition entry in test [7] was “tde”.
